# Measured values of several laboratories.
# Each line is one published result; the experiments were not run side by side.
# PFF0160c: Dihydroorotate dehydrogenase (quinone), mitochondrial (PFF0160c, Plasmodium falciparum, UniProt Q08210)
# HTR2A: 5-hydroxytryptamine receptor 2A (HTR2A, Homo sapiens, UniProt P28223)
SMILES,target,assay,IC50
Cn1nc2c(=O)n(C3CC3)ccc2c1[C@](O)(c1ccc(C(F)(F)F)c(C#N)c1)C1CC1,PFF0160c,"enzyme activity, inhibitor",0.02 µM
Cn1nccc1[C@]1(CNC(=O)c2ccc(F)c(F)c2-c2ccc(C(F)(F)F)cc2)NC(=O)NC1=O,"Mucosa-associated lymphoid tissue lymphoma translocation protein 1 (MALT1, Homo sapiens, UniProt Q9UDY8)","enzyme activity, inhibitor",> 100 µM
CCn1cnc2c([C@@](O)(CC)c3ccc(C(F)(F)F)nc3)n(C)nc2c1=O,PFF0160c,"enzyme activity, inhibitor",0.056 µM
COc1ccc(COCCN(C)C(C)Cc2ccc(O)cc2)cc1 (stereo not shown),HTR2A,"calcium signal, antagonist",16.9 µM
CC(C)N(CCc1c[nH]c2cccc(OC(=O)CCCC(=O)O)c12)C(C)C,HTR2A,"ligand displacement, radioligand",5.7 µM
COC(=O)c1cc(N(C)C(=O)c2ccn3ncc(-c4ccc(C(=O)O)cc4)c3c2)ccc1Cl,"Serine/threonine-protein kinase WNK1 (WNK1, Homo sapiens, UniProt Q9H4A3)","enzyme activity, inhibitor",> 30 µM
Cn1nc2c(=O)n(C3CC3)cnc2c1[C@](O)(c1ccc(C(F)(F)F)c(C#N)c1)C(F)(F)F,PFF0160c,"enzyme activity, inhibitor",0.0126 µM
Cc1nc(Nc2ccc(CC(=O)O)cc2)nc(Nc2ccc(F)c(C(F)(F)F)c2)c1C,"cGMP-specific 3',5'-cyclic phosphodiesterase (PDE5A, Homo sapiens, UniProt O76074)","enzyme activity, inhibitor, FP",~1.5 µM
Oc1ccc(C2=CCN(CC3CC34CC4)CC2)cc1 (stereo not shown),HTR2A,"calcium signal, antagonist",6.23 µM
CNC(=O)c1ccc(-c2cnn3ccc(C(=O)N(C)c4ccc(Cl)c(C(=O)O)c4)cc23)cc1,"Thromboxane A2 receptor (TBXA2R, Homo sapiens, UniProt P21731)",cell-free assay,> 30 µM
